Published values collected from several papers.
Each line is one published result; the experiments were not run side by side.
Target: Mu-type opioid receptor (OPRM1, Homo sapiens, UniProt P35372)

SMILES	test	conditions	quantity	value
Cc1cccc(C)c1-c1cnc2c(c1)C[C@@]1(OCCCc3ccccc3)[C@H]3Cc4ccc(O)c5c4[C@@]1(CCN3CC1CC1)[C@H]2O5	cell-free assay	–	Ki	~200 nM
CC(NCCc1ccc(O)cc1)C(O)c1ccc(O)cc1 (stereo not drawn)	ligand displacement, radioligand	–	IC50	9180 nM
CCCCC/C=C\C/C=C\C/C=C\CCCCC(=O)O	ligand displacement, radioligand	cell membranes	Ki	22700 nM
Cc1cc(O)cc(C)c1C[C@H](N)C(=O)N1Cc2ccccc2C[C@H]1C(=O)NCC(=O)NCc1ccc(N)cc1	ligand displacement, radioligand	cell membranes	Ki	34 nM
CC(CCc1ccccc1)NC(C)C(O)c1ccc(O)cc1 (stereo not drawn)	ligand displacement, radioligand	–	IC50	9950 nM
Clc1ccc(CSc2nnc(-c3ccccn3)n2Cc2ccco2)cc1Cl	β-arrestin recruitment, agonist, imaging	–	EC50	> 32000 nM
CCCCCCCCC[C@@H]1CC(=O)NCC(=O)N[C@H](Cc2ccc(O)cc2)C(=O)NCC(=O)N[C@@H](Cc2ccccc2)C(=O)O1	ligand displacement, radioligand	–	Ki	6400 nM
Cc1cc(O)cc(C)c1C[C@H](N)C(=O)N1Cc2ccccc2C[C@@H]1C(=O)NCC(=O)NCc1ccccc1	ligand displacement, radioligand	cell membranes	Ki	0.068 nM
Oc1cccc([C@@]23CCC[C@@H](C2)N(CCc2ccccc2)C[C@H]3O)c1 (relative stereo)	cell-free assay	–	Ki	~5 nM
COc1cc(-c2cnc3c(c2)C[C@@]2(OCCCc4ccccc4)[C@H]4Cc5ccc(O)c6c5[C@@]2(CCN4CC2CC2)[C@H]3O6)ccn1	cell-free assay	–	Ki	< 10 nM
Cc1cc(O)cc(C)c1C[C@H](N)C(=O)N1Cc2ccccc2C[C@H]1C(=O)NCC(=O)NC(c1ccccc1)c1ccccc1	ligand displacement, radioligand	cell membranes	Ki	1.71 nM
COc1ccc2c(c1)[C@]13CCCC[C@@H]1[C@H](C2)N(C)CC3	ligand displacement, radioligand	–	IC50	1700 nM
